Measured values as given in ChEMBL document CHEMBL1132767, “Design and synthesis of piperidinyl piperidine analogues as potent and selective M2 muscarinic receptor antagonists” (Bioorg Med Chem Lett, 2000).

Experiments:
[1] = target: Muscarinic acetylcholine receptors; M2 & M3 (Homo sapiens) (UniProt P20309+P08172); test: Binding affinity towards M3 receptor compared to M2 receptor.; assay type: protein assay
[2] = target: T1, Muscarinic acetylcholine receptor M1 (Homo sapiens, UniProt P11229); test: Binding affinity against Muscarinic acetylcholine receptor M1 expressed in CHO-K1 cells; assay type: cell-based
T1 sequence (P11229 whole entry): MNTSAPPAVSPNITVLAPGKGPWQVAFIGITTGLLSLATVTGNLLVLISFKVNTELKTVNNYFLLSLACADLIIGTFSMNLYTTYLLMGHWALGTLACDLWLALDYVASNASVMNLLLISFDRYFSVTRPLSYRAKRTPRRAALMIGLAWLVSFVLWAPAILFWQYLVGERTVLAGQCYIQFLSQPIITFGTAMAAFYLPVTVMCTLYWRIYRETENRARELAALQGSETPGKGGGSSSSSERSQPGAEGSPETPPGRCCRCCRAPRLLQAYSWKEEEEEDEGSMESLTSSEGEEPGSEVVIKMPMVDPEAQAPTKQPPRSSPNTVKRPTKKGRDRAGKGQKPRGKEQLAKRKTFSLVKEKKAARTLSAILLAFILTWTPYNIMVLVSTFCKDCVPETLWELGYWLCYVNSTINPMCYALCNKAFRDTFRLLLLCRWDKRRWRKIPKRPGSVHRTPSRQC
In short: (§1)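 Competition binding against 180 pM [³H]QNB in 10 mM potassium phosphate buffer, pH 7.4, containing 1% DMSO and 0.4% methylcellulose. Incubated 120 min at room temperature to equilibrium. Bound and free label separated by filtration. Nonspecific binding defined with 0.5 mM atropine. Protein adjusted to give 700–1500 cpm specific binding. [³H]QNB Kd for each subtype from saturation binding over 5–2500 pM.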

[3] = target: Muscarinic acetylcholine receptor M3 (Homo sapiens, UniProt P20309); test: Binding affinity against Muscarinic acetylcholine receptor M3 expressed in CHO-K1 cells; assay type: cell-based; in short: as §1
Chain of Muscarinic acetylcholine receptor M3 (P20309 whole entry): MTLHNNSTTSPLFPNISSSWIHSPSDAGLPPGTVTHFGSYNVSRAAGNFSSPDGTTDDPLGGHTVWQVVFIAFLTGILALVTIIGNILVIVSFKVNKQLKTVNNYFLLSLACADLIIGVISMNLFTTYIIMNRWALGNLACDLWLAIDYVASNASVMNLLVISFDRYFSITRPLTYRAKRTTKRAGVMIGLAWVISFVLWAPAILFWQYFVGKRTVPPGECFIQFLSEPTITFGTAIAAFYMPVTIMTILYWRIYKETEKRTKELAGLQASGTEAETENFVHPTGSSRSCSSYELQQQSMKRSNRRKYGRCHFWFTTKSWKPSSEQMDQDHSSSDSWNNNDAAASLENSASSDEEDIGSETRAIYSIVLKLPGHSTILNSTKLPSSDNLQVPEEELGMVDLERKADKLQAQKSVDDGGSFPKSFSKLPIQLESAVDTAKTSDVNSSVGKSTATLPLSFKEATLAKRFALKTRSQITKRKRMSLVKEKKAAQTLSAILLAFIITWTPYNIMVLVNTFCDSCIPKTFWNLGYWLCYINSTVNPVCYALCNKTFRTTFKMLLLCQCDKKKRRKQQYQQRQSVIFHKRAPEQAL

[4] = target: Muscarinic acetylcholine receptors; M1 & M2 (Homo sapiens) (UniProt P11229+P08172); test: Binding affinity towards M1 receptor compared to M2 receptor.; assay type: protein assay
[5] = target: T2, Muscarinic acetylcholine receptor M2 (Homo sapiens, UniProt P08172); test: Binding affinity against Muscarinic acetylcholine receptor M2 stably expressed in CHO-K1 cells.; assay type: cell-based; in short: as §1
T2 sequence (P08172 whole entry): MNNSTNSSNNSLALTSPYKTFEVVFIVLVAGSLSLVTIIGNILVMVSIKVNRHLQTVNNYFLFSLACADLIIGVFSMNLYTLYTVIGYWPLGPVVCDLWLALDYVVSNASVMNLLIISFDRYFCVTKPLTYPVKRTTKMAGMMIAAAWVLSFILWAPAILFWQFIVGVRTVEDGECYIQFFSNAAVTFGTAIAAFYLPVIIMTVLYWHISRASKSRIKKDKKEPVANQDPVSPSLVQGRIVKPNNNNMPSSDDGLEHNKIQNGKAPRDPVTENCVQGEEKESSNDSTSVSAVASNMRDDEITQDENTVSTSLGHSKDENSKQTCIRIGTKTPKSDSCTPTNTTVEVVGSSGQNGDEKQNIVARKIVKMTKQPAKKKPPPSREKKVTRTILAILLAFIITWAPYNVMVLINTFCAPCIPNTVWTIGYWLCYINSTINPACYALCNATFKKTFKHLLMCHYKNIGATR

Chain of Muscarinic acetylcholine receptors; M2 & M3 (Homo sapiens) (P20309 whole entry, looked up, one chain of several): as the sequence (P20309 whole entry) above

SMILES | Selectivity [1] | Ki [2] | Ki [3] | Selectivity [4] | Ki [5]
C=C(c1ccc(S(=O)(=O)c2ccc(OC)cc2)cc1)C1CCN(C2CCN(S(=O)(=O)CCC)CC2)CC1 | 35 | 25.7 nM | 10.1 nM | 89 | 0.29 nM
C=C(c1ccc(S(=O)(=O)c2ccc(OC)cc2)cc1)C1CCN(C2CCN(C(=O)C(C)C)CC2)CC1 | 40 |  |  | 53 | 2.2 nM
C=C(c1ccc(S(=O)(=O)c2ccc(OC)cc2)cc1)C1CCN(C2CCN(C(=O)OCC(C)C)CC2)CC1 |  |  |  | 35 | 0.3 nM
C=C(c1ccc(S(=O)(=O)c2ccc(OC)cc2)cc1)C1CCN(C2CCN(S(=O)(=O)c3ccccc3)CC2)CC1 | 558 |  |  | 104 | 0.36 nM
C=C(c1ccc(S(=O)(=O)c2ccc(OC)cc2)cc1)C1CCN(C2CCCCC2)CC1 | 3 |  |  | 16 | 
C=C(c1ccc(S(=O)(=O)c2ccc(OC)cc2)cc1)C1CCN(C2CCN(C(=O)OCc3ccccc3)CC2)CC1 |  |  |  | 24 | 0.45 nM
C=C(c1ccc(S(=O)(=O)c2ccc(OC)cc2)cc1)C1CCN(C2CCN(S(=O)(=O)CC)CC2)CC1 | 382 |  |  | 162 | 0.46 nM
C=C(c1ccc(S(=O)(=O)c2ccc(OC)cc2)cc1)C1CCN(C2CCN(S(=O)(=O)CCCC)CC2)CC1 | 405 |  |  | 150 | 0.38 nM
C=C(c1ccc(S(=O)(=O)c2ccc(OC)cc2)cc1)C1CCN(C2CCN(S(=O)(=O)Cc3ccccc3)CC2)CC1 | 54 |  |  | 23 | 1.45 nM
C=C(c1ccc(S(=O)(=O)c2ccc(OC)cc2)cc1)C1CCN(C2CCN(C(=O)CC)CC2)CC1 | 13 |  |  | 16 | 3.8 nM
C=C(c1ccc(S(=O)(=O)c2ccc(OC)cc2)cc1)C1CCN(C2CCN(C(=O)OCCC)CC2)CC1 | 40 |  |  | 69 | 0.59 nM
C=C(c1ccc(S(=O)(=O)c2ccc(OC)cc2)cc1)C1CCN(C2CCN(S(=O)(=O)C(C)C)CC2)CC1 | 440 |  |  | 198 | 0.16 nM
C=C(c1ccc(S(=O)(=O)c2ccc(OC)cc2)cc1)C1CCN(C2CCNCC2)CC1 | 3 | 9.1 nM | 3.4 nM | 8 | 1.14 nM
C=C(c1ccc(S(=O)(=O)c2ccc(OC)cc2)cc1)C1CCN(C2CCN(C(=O)OCCCC)CC2)CC1 |  |  |  | 28 | 0.35 nM
C=C(c1ccc(S(=O)(=O)c2ccc(OC)cc2)cc1)C1CCN(C2CCN(C(=O)Cc3ccccc3)CC2)CC1 | 48 |  |  | 32 | 2.99 nM
C=C(c1ccc(S(=O)(=O)c2ccc(OC)cc2)cc1)C1CCN(C2CCN(C(=O)OC(C)C)CC2)CC1 |  |  |  | 36 | 0.41 nM
C=C(c1ccc(S(=O)(=O)c2ccc(OC)cc2)cc1)C1CCN(C2CCN(C(=O)OC)CC2)CC1 | 55 |  |  | 61 | 0.99 nM
C=C(c1ccc(S(=O)(=O)c2ccc(OC)cc2)cc1)C1CCN(C2CCN(C(=O)CCC)CC2)CC1 | 324 | 42 nM | 122 nM | 111 | 0.38 nM
C=C(c1ccc(S(=O)(=O)c2ccc(OC)cc2)cc1)C1CCN(C2CCN(C(=O)C3CC3)CC2)CC1 | 260 |  |  | 262 | 0.26 nM
C=C(c1ccc(S(=O)(=O)c2ccc(OC)cc2)cc1)C1CCN(C2CCN(C(=O)OCC)CC2)CC1 | 34 | 6.5 nM | 3.7 nM | 59 | 0.11 nM
